{"source": "ChEMBL document CHEMBL4130386", "about": "“Notch Inhibitors from Calotropis gigantea That Induce Neuronal Differentiation of Neural Stem Cells” (J Nat Prod, 2017)", "key": {"[1]": {"assay": "Inhibition of recombinant mouse N-terminal FLAG-tagged Notch1 (1704 to 2531 residues) expressed in human LS174T cells assessed as reduction in doxycycline-induced NICD expression after 12 hrs by Bright-Glo luciferase reporter gene assay", "assay_type": "cell-based", "in_short": "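LS174T Notch cells seeded 2 × 10^4 cells/well, 12 h at 37 °C. Dox 50 ng/mL for 12 h, then Dox-free medium with samples for 12 h at 37 °C in 0.1% DMSO. Luciferase read with Bright-Glo. Viability measured in parallel by fluorometric microculture cytotoxicity assay. SD, n = 3.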"}, "[2]": {"biological_target": "Gamma-secretase (Homo sapiens) (UniProt Q96BI3+Q9NZ42+Q8WW43+P49768+Q92542+P49810)", "assay": "Effect on gamma-secretase activity in human LS174T cells harboring mouse N-terminal FLAG-tagged Notch1 (1704 to 2531 residues) after 12 hrs by Western blot analysis", "assay_type": "cell-based"}, "[3]": {"biological_target": "Neurogenic locus notch homolog protein 1 (Homo sapiens) (UniProt P46531)", "sequence (P46531 whole entry, the tested form may be a part)": "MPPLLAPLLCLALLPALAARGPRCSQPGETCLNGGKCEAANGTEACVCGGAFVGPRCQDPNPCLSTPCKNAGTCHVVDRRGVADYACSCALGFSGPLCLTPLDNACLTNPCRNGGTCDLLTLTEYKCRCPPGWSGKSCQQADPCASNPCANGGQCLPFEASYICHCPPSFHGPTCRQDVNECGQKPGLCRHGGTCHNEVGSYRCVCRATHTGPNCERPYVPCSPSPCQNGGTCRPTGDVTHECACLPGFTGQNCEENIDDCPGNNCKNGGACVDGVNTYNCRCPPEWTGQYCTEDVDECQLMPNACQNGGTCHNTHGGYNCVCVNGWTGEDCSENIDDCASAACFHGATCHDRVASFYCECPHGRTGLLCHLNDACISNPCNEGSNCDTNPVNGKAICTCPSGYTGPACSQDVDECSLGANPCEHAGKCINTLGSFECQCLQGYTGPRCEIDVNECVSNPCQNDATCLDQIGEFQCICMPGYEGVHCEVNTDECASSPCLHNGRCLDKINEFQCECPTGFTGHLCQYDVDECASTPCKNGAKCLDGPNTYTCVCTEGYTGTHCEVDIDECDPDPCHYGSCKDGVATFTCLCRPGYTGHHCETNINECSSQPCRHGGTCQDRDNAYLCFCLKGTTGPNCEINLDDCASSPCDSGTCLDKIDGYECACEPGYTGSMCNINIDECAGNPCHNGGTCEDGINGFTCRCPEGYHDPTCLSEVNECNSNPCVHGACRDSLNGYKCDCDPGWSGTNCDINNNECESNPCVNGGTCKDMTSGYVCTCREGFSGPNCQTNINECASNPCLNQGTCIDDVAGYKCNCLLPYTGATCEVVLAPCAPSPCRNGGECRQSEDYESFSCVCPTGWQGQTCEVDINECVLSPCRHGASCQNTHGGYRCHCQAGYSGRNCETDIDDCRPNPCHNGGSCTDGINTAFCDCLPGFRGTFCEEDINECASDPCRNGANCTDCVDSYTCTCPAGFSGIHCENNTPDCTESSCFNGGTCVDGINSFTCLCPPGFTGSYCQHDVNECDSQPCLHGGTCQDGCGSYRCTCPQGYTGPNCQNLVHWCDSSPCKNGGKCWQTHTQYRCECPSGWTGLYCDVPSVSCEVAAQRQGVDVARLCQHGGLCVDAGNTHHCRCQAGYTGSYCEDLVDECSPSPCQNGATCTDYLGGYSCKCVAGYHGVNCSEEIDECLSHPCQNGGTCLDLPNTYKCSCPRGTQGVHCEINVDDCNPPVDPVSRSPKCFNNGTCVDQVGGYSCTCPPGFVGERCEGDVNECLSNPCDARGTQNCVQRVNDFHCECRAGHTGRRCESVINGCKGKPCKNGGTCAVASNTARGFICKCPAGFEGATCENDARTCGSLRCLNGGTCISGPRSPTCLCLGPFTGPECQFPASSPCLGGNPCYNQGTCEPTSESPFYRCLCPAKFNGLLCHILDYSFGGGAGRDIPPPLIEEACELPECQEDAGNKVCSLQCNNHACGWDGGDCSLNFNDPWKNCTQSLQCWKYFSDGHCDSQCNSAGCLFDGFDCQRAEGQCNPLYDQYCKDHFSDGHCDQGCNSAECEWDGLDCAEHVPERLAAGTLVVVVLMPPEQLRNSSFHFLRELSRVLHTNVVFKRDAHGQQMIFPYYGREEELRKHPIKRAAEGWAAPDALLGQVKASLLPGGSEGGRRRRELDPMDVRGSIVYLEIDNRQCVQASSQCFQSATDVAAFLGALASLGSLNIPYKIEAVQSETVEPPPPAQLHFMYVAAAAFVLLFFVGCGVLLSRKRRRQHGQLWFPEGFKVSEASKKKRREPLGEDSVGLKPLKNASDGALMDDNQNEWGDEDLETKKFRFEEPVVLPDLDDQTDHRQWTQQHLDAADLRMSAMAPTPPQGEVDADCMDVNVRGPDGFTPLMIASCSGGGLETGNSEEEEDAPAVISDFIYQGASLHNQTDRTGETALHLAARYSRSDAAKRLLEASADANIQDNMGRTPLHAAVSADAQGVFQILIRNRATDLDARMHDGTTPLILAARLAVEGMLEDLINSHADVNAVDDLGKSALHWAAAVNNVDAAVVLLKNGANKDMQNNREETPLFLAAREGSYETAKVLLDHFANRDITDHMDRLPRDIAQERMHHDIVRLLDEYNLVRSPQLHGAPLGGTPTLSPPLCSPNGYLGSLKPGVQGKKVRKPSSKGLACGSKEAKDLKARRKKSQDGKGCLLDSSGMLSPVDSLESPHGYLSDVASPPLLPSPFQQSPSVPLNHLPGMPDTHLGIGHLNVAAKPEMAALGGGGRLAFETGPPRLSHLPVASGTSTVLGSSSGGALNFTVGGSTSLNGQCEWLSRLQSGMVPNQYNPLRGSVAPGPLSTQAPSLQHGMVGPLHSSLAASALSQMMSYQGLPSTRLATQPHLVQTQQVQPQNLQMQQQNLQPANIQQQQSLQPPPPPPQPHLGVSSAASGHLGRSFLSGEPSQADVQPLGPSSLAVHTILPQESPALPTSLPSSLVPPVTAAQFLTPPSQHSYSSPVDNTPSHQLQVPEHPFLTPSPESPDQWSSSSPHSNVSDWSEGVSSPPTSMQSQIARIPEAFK", "assay": "Inhibition of doxycycline-induced recombinant mouse N-terminal FLAG-tagged Notch1 (1704 to 2531 residues) activation expressed in human LS174T cells assessed as reduction in Hes1 level at 0.1 to 1 uM after 12 hrs by Western blot analysis", "assay_type": "cell-based", "in_short": "(§1)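 LS174T Notch cells (Tet-On LS174T, N-terminally FLAG-tagged mouse Notch1(1704-2531), stable 12×RBP-J luciferase reporter) seeded 1 × 10^6 cells per 6 cm dish for 12 h at 37 °C. Dox 50 ng/mL for 12 h, then fresh medium with compound for 12 h. Whole-cell lysates, SDS-PAGE, PVDF, ECL detection. Anti-Flag used for the Notch1 fragment; β-actin internal control.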"}, "[4]": {"biological_target": "Neurogenic locus notch homolog protein 1 (Homo sapiens) (UniProt P46531)", "assay": "Inhibition of doxycycline-induced recombinant mouse N-terminal FLAG-tagged Notch1 (1704 to 2531 residues) activation expressed in human LS174T cells assessed as reduction in Hes5 level at 0.1 to 1 uM after 12 hrs by Western blot analysis", "assay_type": "cell-based", "in_short": "as §1"}, "[5]": {"biological_target": "Neurogenic locus notch homolog protein 1 (Mus musculus) (UniProt Q01705)", "sequence (Q01705 whole entry)": "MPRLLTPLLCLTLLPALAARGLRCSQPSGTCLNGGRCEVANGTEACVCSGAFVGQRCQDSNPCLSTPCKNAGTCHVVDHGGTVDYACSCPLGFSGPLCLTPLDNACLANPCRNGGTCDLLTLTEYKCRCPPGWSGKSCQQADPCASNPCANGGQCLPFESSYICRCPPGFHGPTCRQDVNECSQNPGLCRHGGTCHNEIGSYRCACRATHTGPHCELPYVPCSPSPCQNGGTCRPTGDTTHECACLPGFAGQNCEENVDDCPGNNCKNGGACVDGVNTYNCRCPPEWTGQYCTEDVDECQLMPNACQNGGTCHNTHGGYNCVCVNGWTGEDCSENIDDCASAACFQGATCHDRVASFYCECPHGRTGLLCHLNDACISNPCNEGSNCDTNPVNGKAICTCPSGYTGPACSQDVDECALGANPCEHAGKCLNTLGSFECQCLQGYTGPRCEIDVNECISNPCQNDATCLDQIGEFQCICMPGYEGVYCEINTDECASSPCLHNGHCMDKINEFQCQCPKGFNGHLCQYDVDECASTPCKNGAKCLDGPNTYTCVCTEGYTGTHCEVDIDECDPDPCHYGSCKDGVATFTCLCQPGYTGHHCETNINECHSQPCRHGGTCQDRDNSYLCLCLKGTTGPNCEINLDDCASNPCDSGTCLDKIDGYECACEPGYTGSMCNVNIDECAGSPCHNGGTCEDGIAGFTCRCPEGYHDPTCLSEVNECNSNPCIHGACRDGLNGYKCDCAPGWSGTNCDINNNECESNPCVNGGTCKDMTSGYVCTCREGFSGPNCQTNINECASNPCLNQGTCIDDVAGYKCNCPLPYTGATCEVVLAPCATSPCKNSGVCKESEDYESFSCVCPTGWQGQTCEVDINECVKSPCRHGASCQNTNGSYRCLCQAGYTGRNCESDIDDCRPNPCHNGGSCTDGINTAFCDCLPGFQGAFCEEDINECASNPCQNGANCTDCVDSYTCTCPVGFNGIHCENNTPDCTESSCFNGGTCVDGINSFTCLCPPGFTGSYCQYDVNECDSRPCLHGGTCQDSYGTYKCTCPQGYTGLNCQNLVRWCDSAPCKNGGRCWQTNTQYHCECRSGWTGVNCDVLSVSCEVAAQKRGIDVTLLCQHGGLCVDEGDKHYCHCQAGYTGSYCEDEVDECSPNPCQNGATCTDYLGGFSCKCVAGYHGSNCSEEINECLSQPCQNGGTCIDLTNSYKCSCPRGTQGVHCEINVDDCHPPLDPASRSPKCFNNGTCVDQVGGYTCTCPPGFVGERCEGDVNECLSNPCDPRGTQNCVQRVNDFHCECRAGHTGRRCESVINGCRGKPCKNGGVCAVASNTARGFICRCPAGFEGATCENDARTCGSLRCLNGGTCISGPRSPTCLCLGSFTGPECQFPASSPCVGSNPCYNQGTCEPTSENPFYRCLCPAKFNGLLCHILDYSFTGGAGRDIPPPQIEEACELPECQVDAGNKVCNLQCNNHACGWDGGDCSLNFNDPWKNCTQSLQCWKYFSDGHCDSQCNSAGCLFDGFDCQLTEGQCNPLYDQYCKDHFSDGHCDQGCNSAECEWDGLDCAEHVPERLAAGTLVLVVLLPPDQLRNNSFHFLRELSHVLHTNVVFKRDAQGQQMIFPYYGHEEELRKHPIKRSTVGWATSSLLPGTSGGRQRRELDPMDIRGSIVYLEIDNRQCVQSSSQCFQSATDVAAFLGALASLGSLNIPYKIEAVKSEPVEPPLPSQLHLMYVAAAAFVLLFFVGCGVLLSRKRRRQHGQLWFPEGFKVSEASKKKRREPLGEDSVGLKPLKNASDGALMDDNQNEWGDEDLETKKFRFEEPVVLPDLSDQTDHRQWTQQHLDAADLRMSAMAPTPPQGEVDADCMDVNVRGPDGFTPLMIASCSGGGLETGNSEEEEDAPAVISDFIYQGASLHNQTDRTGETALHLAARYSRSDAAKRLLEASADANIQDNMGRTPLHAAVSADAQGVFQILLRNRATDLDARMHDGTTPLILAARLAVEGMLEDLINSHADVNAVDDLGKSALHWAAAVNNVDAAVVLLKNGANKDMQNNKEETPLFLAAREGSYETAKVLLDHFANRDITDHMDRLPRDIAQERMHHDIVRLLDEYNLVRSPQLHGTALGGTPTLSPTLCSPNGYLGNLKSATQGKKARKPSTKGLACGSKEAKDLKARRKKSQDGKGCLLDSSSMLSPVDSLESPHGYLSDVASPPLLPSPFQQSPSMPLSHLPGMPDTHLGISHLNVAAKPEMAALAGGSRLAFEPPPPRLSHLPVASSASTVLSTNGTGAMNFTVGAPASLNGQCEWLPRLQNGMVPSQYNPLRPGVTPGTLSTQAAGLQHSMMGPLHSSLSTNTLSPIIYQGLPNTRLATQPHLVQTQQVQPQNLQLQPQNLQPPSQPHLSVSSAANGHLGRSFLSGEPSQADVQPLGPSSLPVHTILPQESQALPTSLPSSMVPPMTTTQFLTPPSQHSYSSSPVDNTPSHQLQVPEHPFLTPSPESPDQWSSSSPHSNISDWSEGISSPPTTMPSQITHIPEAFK", "assay": "Inhibition of recombinant mouse Notch1-RAMIC expressed in MEB5 cells assessed as reduction in doxycycline-induced NICD expression at 10 uM after 12 hrs by Western blot analysis", "assay_type": "cell-based", "in_short": "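Dissociated MEB5 cells were seeded at 2 × 10^6 cells/well in 6 cm dishes coated with poly-L-lysine and fibronectin/laminin. After 12 h in proliferation medium, cells were washed with serum-free NeuroCult basal medium and treated in differentiation medium with 10 μM for 12 h. Whole-cell lysates were run on SDS-PAGE and immunoblotted for NICD, with ECL detection.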"}, "[6]": {"biological_target": "Neurogenic locus notch homolog protein 1 (Mus musculus) (UniProt Q01705)", "assay": "Inhibition of recombinant mouse Notch1-RAMIC expressed in MEB5 cells harboring TP1 assessed as luciferase activity at 10 uM after 12 hrs by Dual-Glo luciferase assay (reference value: 0.258)", "assay_type": "cell-based"}, "[7]": {"test_system": "MEB5", "assay": "Induction of neuronal differentiation in mouse MEB5 cells assessed as number of neurons at 10 uM after 4 days by Tuj1 staining based immunofluorescence analysis (reference value: 13.3 %)", "assay_type": "functional", "in_short": "(§2)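 MEB5 mouse neurospheres were chemically dissociated and seeded at 2 × 10^6 cells/well on coverslips coated with poly-L-lysine and fibronectin/laminin. After 12 h in proliferation medium, cells were washed with NeuroCult basal medium and treated for 4 days in differentiation medium. They were then fixed in 4% paraformaldehyde and immunostained for Tuj-1 (neurons) and GFAP (astrocytes), with TO-PRO-3 nuclear counterstain. Confocal imaging used four fields per well and three wells per condition, covering over 4000 cells and 670 neurites per sample.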"}, "[8]": {"test_system": "MEB5", "assay": "Induction of neuronal differentiation in mouse MEB5 cells assessed as neurite length at 10 uM after 4 days by Tuj1 staining based immunofluorescence analysis (reference value: 14.3 micrometer)", "assay_type": "functional", "in_short": "as §2"}, "[9]": {"test_system": "MEB5", "assay": "Induction of neuronal differentiation in mouse MEB5 cells assessed as increase in neurite extension length at 10 uM after 4 days by Tuj1 staining based immunofluorescence analysis relative to control", "assay_type": "functional", "in_short": "as §2"}, "[10]": {"test_system": "MEB5", "assay": "Induction of neuronal differentiation in mouse MEB5 cells assessed as reduction in astrocytes at 10 uM after 4 days by GFAP staining based immunofluorescence analysis", "assay_type": "functional, cell-based", "in_short": "as §2"}, "[11]": {"test_system": "LS174T", "assay": "Effect on Notch1 (1704 to 2531 residues) expression in human LS174T cells at 0.001 to 10 uM after 12 hrs by Western blot analysis", "assay_type": "functional, cell-based", "in_short": "as §1"}, "[12]": {"test_system": "MEB5", "assay": "Induction of neuronal differentiation in mouse MEB5 cells assessed as number of neurons at 1 uM after 4 days by Tuj1 staining based immunofluorescence analysis (reference value: 13.3 %)", "assay_type": "functional"}, "[13]": {"test_system": "MEB5", "assay": "Induction of neuronal differentiation in mouse MEB5 cells assessed as neurite length at 1 uM after 4 days by Tuj1 staining based immunofluorescence analysis (reference value: 14.3 micrometer)", "assay_type": "functional"}, "[14]": {"test_system": "MEB5", "assay": "Induction of neuronal differentiation in mouse MEB5 cells assessed as increase in neurite extension length at 1 uM after 4 days by Tuj1 staining based immunofluorescence analysis relative to control", "assay_type": "functional"}, "[15]": {"biological_target": "Neurogenic locus notch homolog protein 1 (Mus musculus) (UniProt Q01705)", "assay": "Inhibition of Notch1 in mouse MEB5 cells assessed as reduction in NICD expression at 1 uM after 24 hrs by Western blot analysis", "assay_type": "cell-based", "in_short": "(§3)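 MEB5 mouse neural stem cells dissociated and seeded on poly-L-lysine and fibronectin/laminin-coated 6 cm dishes in proliferation medium for 12 h. Washed with NeuroCult basal medium, then compound given in differentiation medium for 24 h. Lysates analysed by Western blot (SDS-PAGE, PVDF, ECL); γ-secretase antibody sampler kit used for γ-secretase components.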"}, "[16]": {"biological_target": "Neurogenic locus notch homolog protein 1 (Mus musculus) (UniProt Q01705)", "assay": "Inhibition of Notch1 in mouse MEB5 cells assessed as reduction in Hes1 expression at 1 uM after 24 hrs by Western blot analysis", "assay_type": "cell-based", "in_short": "as §3"}, "[17]": {"biological_target": "Neurogenic locus notch homolog protein 1 (Mus musculus) (UniProt Q01705)", "assay": "Inhibition of Notch1 in mouse MEB5 cells assessed as reduction in Hes5 expression at 1 uM after 24 hrs by Western blot analysis", "assay_type": "cell-based", "in_short": "as §3"}, "[18]": {"test_system": "MEB5", "assay": "Effect on gamma-secretase activity in mouse MEB5 cells assessed as nicastrin expression at 1 uM after 24 hrs by Western blot analysis", "assay_type": "cell-based", "in_short": "as §3"}, "[19]": {"test_system": "MEB5", "assay": "Effect on gamma-secretase activity in mouse MEB5 cells assessed as PS1 expression at 1 uM after 24 hrs by Western blot analysis", "assay_type": "cell-based", "in_short": "as §3"}, "[20]": {"test_system": "MEB5", "assay": "Effect on gamma-secretase activity in mouse MEB5 cells assessed as PS2 expression at 1 uM after 24 hrs by Western blot analysis", "assay_type": "cell-based", "in_short": "as §3"}, "[21]": {"test_system": "MEB5", "assay": "Effect on gamma-secretase activity in mouse MEB5 cells assessed as PEN2 expression at 1 uM after 24 hrs by Western blot analysis", "assay_type": "cell-based", "in_short": "as §3"}, "[22]": {"biological_target": "Neurogenic locus notch homolog protein 1 (Mus musculus) (UniProt Q01705)", "assay": "Inhibition of Notch1 in mouse MEB5 cells assessed as reduction in NICD expression at 1 uM after 24 hrs in presence of proteasome inhibitor MG132 by Western blot analysis", "assay_type": "cell-based"}, "[23]": {"test_system": "MEB5", "assay": "Inhibition of Wnt signaling in mouse MEB5 cells assessed as reduction in beta-catenin level up to 1 uM after 12 to 24 hrs by Western blot analysis", "assay_type": "cell-based"}, "[24]": {"test_system": "MEB5", "assay": "Induction of neuronal differentiation in mouse MEB5 cells assessed as reduction in astrocytes at 1 uM after 4 days by GFAP staining based immunofluorescence analysis", "assay_type": "functional, cell-based"}}, "note": "Activity calls are given as the source filed them. The calls are words filed in the database; no cut-off is given here.", "data": [{"smiles": "C[C@@H]1C[C@@]2(N=CCS2)[C@]2(O)O[C@@H]3C[C@@]4(C=O)[C@@H](CC[C@@H]5[C@@H]4CC[C@]4(C)[C@@H](C6=CC(=O)OC6)[C@H](O)C[C@]54O)C[C@H]3O[C@@H]2O1", "values": [{"measurement": "inhibition", "setting": "[1]", "result": "Dose-dependent effect"}]}, {"smiles": "C[C@@H]1C[C@@]2(NC(=O)CS2)[C@]2(O)O[C@@H]3C[C@@]4(C=O)[C@@H](CC[C@@H]5[C@@H]4CC[C@]4(C)[C@@H](C6=CC(=O)OC6)CC[C@]54O)C[C@H]3O[C@@H]2O1", "values": [{"measurement": "inhibition", "setting": "[1]", "result": "Dose-dependent effect"}]}, {"smiles": "C[C@@H]1CC(=O)[C@]2(O)O[C@@H]3C[C@@]4(C=O)[C@@H](CC[C@@H]5[C@@H]4CC[C@]4(C)[C@@H](C6=CC(=O)OC6)CC[C@]54O)C[C@H]3O[C@@H]2O1", "values": [{"measurement": "inhibition", "setting": "[1]", "result": "Dose-dependent effect"}]}, {"smiles": "C[C@@H]1C[C@H](O)[C@]2(O)O[C@@H]3C[C@@]4(C=O)[C@@H](CC[C@@H]5[C@@H]4CC[C@]4(C)[C@@H](C6=CC(=O)OC6)CC[C@]54O)C[C@H]3O[C@@H]2O1", "values": [{"measurement": "inhibition", "setting": "[1]", "result": "Dose-dependent effect"}, {"measurement": "Activity", "setting": "[2]", "result": "inactive"}]}, {"smiles": "C[C@H](NC(=O)Cc1cc(F)cc(F)c1)C(=O)N[C@H](C(=O)OC(C)(C)C)c1ccccc1", "values": [{"measurement": "inhibition", "setting": "[3]", "result": "Active"}, {"measurement": "inhibition", "setting": "[4]", "result": "Active"}, {"measurement": "inhibition", "setting": "[5]", "result": "Active"}, {"measurement": "Activity", "setting": "[6]", "result": 0.004}, {"measurement": "Activity", "setting": "[7]", "result": 19.7, "unit": "%"}, {"measurement": "Activity", "setting": "[8]", "result": 20.5, "unit": "um"}, {"measurement": "Activity", "setting": "[9]", "result": 43, "unit": "%"}, {"measurement": "Activity", "setting": "[10]", "result": "Active"}]}, {"smiles": "COC(=O)[C@@]1(O)C[C@@H](C)O[C@H]1O[C@@H]1C[C@@H]2CC[C@@H]3[C@H](CC[C@]4(C)[C@@H](C5=CC(=O)OC5)[C@H](O)C[C@]34O)[C@@]2(C=O)C[C@H]1O", "values": [{"measurement": "inhibition", "setting": "[1]", "result": "Dose-dependent effect"}]}, {"smiles": "C[C@@H]1C[C@@]2(N=CCS2)[C@]2(O)O[C@@H]3C[C@@]4(C=O)[C@@H](CC[C@@H]5[C@@H]4CC[C@]4(C)[C@@H](C6=CC(=O)OC6)CC[C@]54O)C[C@H]3O[C@@H]2O1", "note": "[USCHARIN]", "values": [{"measurement": "inhibition", "setting": "[1]", "result": "Dose-dependent effect"}, {"measurement": "inhibition", "setting": "[3]", "result": "Active"}, {"measurement": "inhibition", "setting": "[4]", "result": "Active"}, {"measurement": "Activity", "setting": "[11]", "result": "inactive"}, {"measurement": "Activity", "setting": "[2]", "result": "inactive"}, {"measurement": "Activity", "setting": "[12]", "result": 20.8, "unit": "%"}, {"measurement": "Activity", "setting": "[13]", "result": 19.5, "unit": "um"}, {"measurement": "Activity", "setting": "[14]", "result": 36, "unit": "%"}, {"measurement": "inhibition", "setting": "[15]", "result": "Active"}, {"measurement": "inhibition", "setting": "[16]", "result": "Active"}, {"measurement": "inhibition", "setting": "[17]", "result": "Active"}, {"measurement": "Activity", "setting": "[18]", "result": "inactive"}, {"measurement": "Activity", "setting": "[19]", "result": "inactive"}, {"measurement": "Activity", "setting": "[20]", "result": "inactive"}, {"measurement": "Activity", "setting": "[21]", "result": "inactive"}, {"measurement": "inhibition", "setting": "[22]", "result": "inactive"}, {"measurement": "inhibition", "setting": "[23]", "result": "inactive"}, {"measurement": "Activity", "setting": "[24]", "result": "Active"}]}, {"smiles": "C[C@@H]1C[C@@]2(NCCS2)[C@]2(O)O[C@@H]3C[C@@]4(C=O)[C@@H](CC[C@@H]5[C@@H]4CC[C@]4(C)[C@@H](C6=CC(=O)OC6)CC[C@]54O)C[C@H]3O[C@@H]2O1", "values": [{"measurement": "inhibition", "setting": "[1]", "result": "Dose-dependent effect"}]}, {"smiles": "CC(=O)O[C@H]1C[C@@H](C)O[C@H]2O[C@@H]3C[C@@H]4CC[C@@H]5[C@H](CC[C@]6(C)[C@@H](C7=CC(=O)OC7)CC[C@]56O)[C@@]4(C=O)C[C@H]3O[C@]21O", "values": [{"measurement": "inhibition", "setting": "[1]", "result": "Dose-dependent effect"}, {"measurement": "Activity", "setting": "[2]", "result": "inactive"}]}]}
